In publication PMC6588464 (Cell chemical biology, 2019):

Assays:
[1] = tested on: CDK7-C312S expressing HAP1 cells; test: Growth rate inhibition; format: cell-based, human; conditions: for GRmax in CDK7-C312S cells: HAP1 CDK7-C312S, 72 hours
In short: (§1)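 HAP1 WT or CDK7-C312S cells were seeded at 500 cells/well, adhered 24 h, then treated with a dilution series for 72 h. Live cells were identified by a dead-cell stain and Hoechst nuclear segmentation and counted at dosing and at 72 h. Counts were normalised to same-plate DMSO controls to give growth rate inhibition (GR) values. Technical duplicates in biological triplicate.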

Jurkat cells = test: Proliferation assay, Cell Titer Glo; format: cell-based, human; conditions: 72 h, highest concentrations
In short: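 Jurkat cells at 2 × 10^4 cells/mL were exposed 72 h to compound at final concentrations from 20μM to 600pM. Viability was read by CellTiter-Glo luminescence, and IC50 was fitted by nonlinear regression. Run in triplicate.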

HAP1 cells [2] = test: Growth rate inhibition; format: cell-based, human; conditions: for GRmax: HAP1 wild-type, 72 hours
In short: as §1

CDK7-cyclin H [3] = test: Competitive bioTHZ1 pulldown in HAP1 cells; format: cell-based, human; conditions: for time required for equivalent engagement of CDK7 (>50%): compared with 30 min for YKL-5-124
HAP1 cells [4] = test: LIVE/DEAD dye staining in HAP1 cells; format: cell-based, human; conditions: HAP1 WT and CDK7-C312S, 72 hours
In short: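 HAP1 WT and CDK7-C312S cells were plated at 500 cells/well and allowed to adhere 24 h before a dilution series of test compound. Cells were analysed at time of dosing and after 72 h. After a 1 h EdU pulse they were stained with LIVE/DEAD Far Red (1:2000), then fixed with 3.7% formaldehyde for 30 min. Mean dye intensity within Hoechst nuclear masks classified cells as live or dead. Technical duplicates, biological triplicate.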

cyclin K- CDK12/13 = conditions: HAP1 cells, 6 hours
CDK12/13 = conditions: ref Zhang et al., 2016; Gao et al., 2018; cited from earlier work
CDK7 [5] = test: KiNativ profiling in Jurkat cells; format: cell-based, human; conditions: 1μM, 6 hours
In short: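 Jurkat cells were treated 6 h with 1μM compound or DMSO, then sonicated in 50 mM HEPES pH 7.5, 150 mM NaCl, 0.1% Triton X-100 with phosphatase inhibitors. Cleared lysate was labelled 10 min with 20 μM desthiobiotin-ATP acyl-nucleotide probe, denatured, alkylated and trypsin-digested for 1 h at 37°C. Probe-labelled peptides were captured on streptavidin and quantified by mass spectrometry as probe-binding block versus DMSO.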

WT HAP1 cells = test: RNA sequencing, differential expression and Jaccard analysis in HAP1 WT cells; format: cell-based, human; conditions: WT HAP1, 500nM, 24 hr, log2 fold change >1.5
In short: (§2)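 HAP1 WT or CDK7-C312S cells (1×106) were treated 24 h with 500nM or 2μM compound, alone or combined with a 250nM CDK12/13 inhibitor, with DMSO controls. RNA-seq was run in triplicate and genes were called differentially expressed at log2 fold change >1.5. Gene-set overlap between treatments was scored by Jaccard similarity index.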

[6] = tested on: CDK7-cyclin H-MAT1 trimeric complex; test: Mass spectrometry analysis of covalent labeling of recombinant CAK complex; format: binding; conditions: recombinant complex incubated 4 hours at 37 °C
In short: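 Recombinant CAK complex (CDK7/cyclin H/MNAT1) was incubated with test compound or DMSO for 4 h at 37 °C and resolved by SDS-PAGE, then analysed by nanoLC/MS. Two unlabeled, non-cysteine CDK7 peptides served for normalization. For CE-MS, treated complex was denatured (0.1% Rapigest final), reduced (10 mM DTT), alkylated (22.5 mM iodoacetamide) and trypsin-digested overnight at 37 °C.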

PARP cleavage = test: Western blot for PARP cleavage; format: cell-based, human; conditions: HAP1, all conditions up to 2 μM and 48 hours
[7] = tested on: Pol II CTD S2/S5/S7 phosphorylation; test: Western blot of RNA Pol II CTD phosphorylation in HAP1 and Jurkat cells; format: cell-based, human; conditions: up to 2 uM, combination with 250nM THZ531
In short: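 HAP1 WT and CDK7-C312S cells were treated 24 h with compound at the indicated concentrations, alone or with 250nM CDK12/13 inhibitor co-treatment. Lysis was 30 min on ice in RIPA buffer (50mM Tris-HCl, 150 mM NaCl, 1% NP-40, 0.5% deoxycholate, 0.1% SDS, pH 7.4) with protease/phosphatase inhibitors and nuclease. Pol II CTD phospho-serine marks were immunoblotted and detected with infrared-labelled secondary antibodies (1:10,000).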

CDK7/CycH/Mat1 = CDK7/CycH/Mat1 (Homo sapiens, UniProt P50613); test: Covalent inhibition kinetics, peptide substrate mobility shift assay; format: biochemical
Sequence of CDK7/CycH/Mat1 (P50613 whole entry): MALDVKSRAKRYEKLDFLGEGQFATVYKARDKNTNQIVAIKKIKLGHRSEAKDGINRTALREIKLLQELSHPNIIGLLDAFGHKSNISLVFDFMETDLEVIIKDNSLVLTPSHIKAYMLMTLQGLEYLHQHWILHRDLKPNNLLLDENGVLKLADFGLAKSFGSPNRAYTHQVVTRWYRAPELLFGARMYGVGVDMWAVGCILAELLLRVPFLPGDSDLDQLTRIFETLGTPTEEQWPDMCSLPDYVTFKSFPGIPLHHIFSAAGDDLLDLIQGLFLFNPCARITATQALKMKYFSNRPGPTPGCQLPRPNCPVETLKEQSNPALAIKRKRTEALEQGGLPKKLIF
Sequence of CDK7/CycH/Mat1 (P51946 whole entry partner): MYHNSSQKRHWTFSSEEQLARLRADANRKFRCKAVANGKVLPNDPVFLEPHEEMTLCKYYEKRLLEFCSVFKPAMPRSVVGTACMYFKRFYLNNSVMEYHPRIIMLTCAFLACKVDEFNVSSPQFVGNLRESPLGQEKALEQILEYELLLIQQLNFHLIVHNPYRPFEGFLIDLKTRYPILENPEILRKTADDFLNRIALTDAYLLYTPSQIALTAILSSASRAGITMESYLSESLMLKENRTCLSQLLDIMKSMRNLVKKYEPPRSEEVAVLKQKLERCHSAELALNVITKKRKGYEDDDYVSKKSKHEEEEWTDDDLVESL
Sequence of CDK7/CycH/Mat1 (P51948 whole entry partner): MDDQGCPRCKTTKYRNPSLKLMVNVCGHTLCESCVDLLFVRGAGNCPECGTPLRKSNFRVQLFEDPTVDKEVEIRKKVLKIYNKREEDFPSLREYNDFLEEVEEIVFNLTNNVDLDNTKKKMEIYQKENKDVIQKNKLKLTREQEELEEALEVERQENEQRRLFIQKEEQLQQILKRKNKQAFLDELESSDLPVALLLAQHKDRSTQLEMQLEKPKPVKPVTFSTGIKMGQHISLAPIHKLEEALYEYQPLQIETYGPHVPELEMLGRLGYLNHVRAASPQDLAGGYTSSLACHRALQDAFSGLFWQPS

HAP1 cells [8] = test: Cell cycle analysis; format: cell-based, human; conditions: HAP1 WT, 72 hours
In short: (§3)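 HAP1 WT and CDK7-C312S clones were seeded at 500 cells/well and allowed to adhere 24 h, then given a compound dilution series. Cells were analysed at dosing and after 72 h: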

CDK7 C312S = format: cell-based, Human
In short: (§4)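 HeLa cells stably expressing FLAG-tagged wild-type or C312S CDK7 were treated 6 h with compound or DMSO and lysed. Substrate was 1 μg RPB1 with 25 μM ATP plus 10 μCi 32P-ATP. Read-out was SDS-PAGE and phosphorimaging.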

CDK2/CycA = CDK2/CycA (Homo sapiens, UniProt P24941); test: Z'LYTE kinase assay, Km ATP; format: biochemical; conditions: read-out: IC50 CDK2
[9] = tested on: HAP1 cells expressing CDK7-C312S; test: Cell cycle analysis; format: cell-based, human; conditions: 72 hours
In short: as §3

phospho-CDK1(T161) = test: Western blot of CDK1 T-loop phosphorylation in HAP1 cells; format: cell-based, human; conditions: for effect on CDK1 T-loop phosphorylation: HAP1 WT, 24 hours, 125 nM to 2 μM YKL-5-124 or 2 μM YKL-5-167
In short: (§5)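 HAP1 WT and CDK7-C312S cells were treated 24 h across a concentration range, or with 2μM over a time course. Cells were lysed 30 min on ice in RIPA (50mM Tris-HCl, 150 mM NaCl, 1% NP-40, 0.5% deoxycholate, 0.1% SDS, pH 7.4) with protease/phosphatase inhibitors and nuclease. Blots were probed for phospho-T161 CDK1, phospho-T160 CDK2 and the total proteins, and detected with infrared-labelled secondaries.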

CDK13 = conditions: ATP 1mM, at the concentrations tested
CDK7 [10] = target: CDK7 (Homo sapiens, UniProt P50613); test: Radioactive in vitro kinase assay at 1 mM ATP; format: biochemical; conditions: read-out: IC50 for CDK7; ATP concentration of 1mM
Sequence of CDK7 (Homo sapiens, UniProt P50613) (P50613 2-346): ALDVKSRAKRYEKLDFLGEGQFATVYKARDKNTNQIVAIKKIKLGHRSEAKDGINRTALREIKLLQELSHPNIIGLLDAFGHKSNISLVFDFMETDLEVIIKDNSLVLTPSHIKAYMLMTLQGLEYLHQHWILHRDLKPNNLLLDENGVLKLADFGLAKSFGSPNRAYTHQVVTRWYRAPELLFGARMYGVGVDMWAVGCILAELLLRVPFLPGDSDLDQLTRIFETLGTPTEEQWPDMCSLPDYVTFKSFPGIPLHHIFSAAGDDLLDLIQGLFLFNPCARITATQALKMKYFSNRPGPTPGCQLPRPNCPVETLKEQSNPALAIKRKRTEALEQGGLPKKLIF
Sequence of CDK7 (Homo sapiens, UniProt P50613) (P51946 whole entry partner): as the sequence (P51946 whole entry partner) above
Sequence of CDK7 (Homo sapiens, UniProt P50613) (P51948 whole entry partner): as the sequence (P51948 whole entry partner) above

CDK9/CycT1 = CDK9/CycT1 (Homo sapiens, UniProt P50750); test: Adapta Eu kinase assay, Km ATP; format: biochemical; conditions: read-out: IC50 CDK9
Sequence of CDK9/CycT1 (P50750 whole entry): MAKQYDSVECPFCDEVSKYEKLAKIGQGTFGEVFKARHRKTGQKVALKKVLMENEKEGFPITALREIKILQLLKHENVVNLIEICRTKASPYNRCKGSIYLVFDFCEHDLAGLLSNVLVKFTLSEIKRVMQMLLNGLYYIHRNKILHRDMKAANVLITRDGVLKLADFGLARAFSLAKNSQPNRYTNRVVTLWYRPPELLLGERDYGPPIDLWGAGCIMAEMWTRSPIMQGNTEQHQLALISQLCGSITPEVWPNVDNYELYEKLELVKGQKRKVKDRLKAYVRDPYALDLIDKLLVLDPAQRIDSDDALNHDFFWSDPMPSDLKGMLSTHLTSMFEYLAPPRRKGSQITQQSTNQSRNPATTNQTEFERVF
Sequence of CDK9/CycT1 (O60563 whole entry partner): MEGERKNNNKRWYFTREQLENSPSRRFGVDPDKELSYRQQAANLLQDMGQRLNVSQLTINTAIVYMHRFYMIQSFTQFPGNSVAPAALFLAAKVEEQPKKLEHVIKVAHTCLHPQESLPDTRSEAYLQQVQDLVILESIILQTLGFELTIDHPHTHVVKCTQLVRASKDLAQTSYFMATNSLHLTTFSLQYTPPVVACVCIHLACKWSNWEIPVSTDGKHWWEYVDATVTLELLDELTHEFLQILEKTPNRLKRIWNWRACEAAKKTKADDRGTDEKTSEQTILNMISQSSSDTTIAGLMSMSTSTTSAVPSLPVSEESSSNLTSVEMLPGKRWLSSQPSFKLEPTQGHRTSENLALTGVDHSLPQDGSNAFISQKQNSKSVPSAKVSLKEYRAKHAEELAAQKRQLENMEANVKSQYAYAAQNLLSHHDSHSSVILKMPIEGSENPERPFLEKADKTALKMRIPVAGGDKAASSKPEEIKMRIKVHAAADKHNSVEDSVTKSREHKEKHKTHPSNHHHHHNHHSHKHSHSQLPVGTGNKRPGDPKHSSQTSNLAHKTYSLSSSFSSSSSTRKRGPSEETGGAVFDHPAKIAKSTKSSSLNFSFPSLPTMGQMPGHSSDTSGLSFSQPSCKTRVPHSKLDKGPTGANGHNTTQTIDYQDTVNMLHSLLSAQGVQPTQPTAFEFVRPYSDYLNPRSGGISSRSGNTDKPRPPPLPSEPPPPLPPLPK

CDK7-C312S cells = format: cell-based, human; conditions: 500nM, 24 hr
In short: as §2

CDK12 = test: Radioactive in vitro kinase assay at 1 mM ATP; format: biochemical; conditions: ATP 1mM, at the concentrations tested
CDK7/Mat1/CycH = CDK7/Mat1/CycH (Homo sapiens, UniProt P50613); test: Adapta Eu fixed time point in vitro kinase assay, Km ATP; format: biochemical
Sequence of CDK7/Mat1/CycH (P50613 whole entry): as the sequence (P50613 whole entry) above
Sequence of CDK7/Mat1/CycH (P51946 whole entry partner): as the sequence (P51946 whole entry partner) above
Sequence of CDK7/Mat1/CycH (P51948 whole entry partner): as the sequence (P51948 whole entry partner) above

CDK7 [11] = format: cell-based, Human; conditions: at 10μM, Hela cells treated 6 hours, wild-type CDK7
In short: as §4

CDK7-cyclin H [12] = test: Competitive bioTHZ1 pulldown in Jurkat cells; format: cell-based, human; conditions: Jurkat cells versus HAP1 cells
CDK2(T160) = test: Western blot of CDK2 T-loop phosphorylation in HAP1 cells; format: cell-based, human; conditions: HAP1 WT, 24 hours, 125 nM to 2 μM YKL-5-124 or 2 μM YKL-5-167
In short: as §5

## CN(C)C/C=C/C(=O)Nc1ccc(C(=O)Nc2cccc(Nc3ncc(Cl)c(-c4c[nH]c5ccccc45)n3)c2)cc1 [THZ1, reference compound]
[1]
  GRmax in CDK7-C312S cells: unchanged
Jurkat cells
  maximal inhibition of proliferation: inhibit proliferation to zero
HAP1 cells [2]
  GRmax: negative
CDK7-cyclin H [3]; HAP1 cells
  time required for equivalent engagement of CDK7 (>50%): twice as long
HAP1 cells [4]
  cell death by LIVE/DEAD dye: induced substantially more cell death than YKL-5-124
Cyclin K- CDK12/13
  effect on pulldown of cyclin K- CDK12/13: bound to both CDK7 and CDK12/13

## CN(C)C/C=C/C(=O)Nc1ccc(C(=O)N2CCC[C@@H](Nc3ncc(Cl)c(-c4c[nH]c5ccccc45)n3)C2)cc1 [THZ531]
CDK12/13
  times more potent on CDK12/13 than CDK7: approximately 20 times

## C=CC(=O)Nc1ccc(C(=O)Nc2n[nH]c3c2CN(C(=O)N[C@H](CN(C)C)c2ccccc2)C3(C)C)cc1 [YKL-5-124, (S)-3-(4-acrylamidobenzamido)-N-(2-(dimethylammo)-1-phenylethyl)-6,6-dimethyl-4,6-dihydropyrrolo[3,4-c]pyrazole-5(1H)-carboxamide]
[1]; HAP1, 72 hours
  GR50 fold higher in CDK7-C312S than in wild-type cells: at least 150 fold
[1]
  GRmax in CDK7-C312S cells: too high to be estimated accurately
Jurkat cells
  maximal inhibition of proliferation (residual, of the original cell count): ≤ 20%
HAP1 cells [2]; HAP1 and Jurkat cells
  concentration at which strong anti-proliferative effects begin: 100 nM
HAP1 cells [2]
  GRmax: zero
CDK7 [5]
  CDK7 bound (block of desthiobiotin-ATP probe): more than 65%
CDK7-cyclin H [3]; 100 nM, 30 min
  reduction of CDK7-cyclin H binding to bioTHZ1: > 50%
CDK7-cyclin H [3]; HAP1 cells, 6 hours
  concentration that blocked pulldown of CDK7-cyclin H: about 30 nM
CDK7-cyclin H [3]; washout after 3-hour treatment
  lowest concentration with engagement of CDK7 three hours after washout: 125 nM
WT HAP1 cells
  number of differentially expressed genes: 1452 genes
[6]
  efficiency of covalent labeling of CDK7: approximately 99%
PARP cleavage
  PARP cleavage / apoptosis: apoptosis was not induced
[7]
  effect on phosphorylation of S5 and other Pol II CTD serine residues: no effect
CDK7/CycH/Mat1; 1 mM ATP, 2-step inactivation model
  Ki: 1.9 nM
CDK7/CycH/Mat1; ratio of kinact values
  covalently modifies CDK7 times faster than THZ1: approximately 11 times
HAP1 cells [8]
  effect on cell cycle distribution: dose-dependent increase in G1 and G2/M phase cells and a corresponding loss of S phase cells
CDK7 C312S
  inhibitory activity in the in vitro kinase assay with C312S mutant: abolished the inhibitory activity
CDK2/CycA
  IC50: 1300 nM
[9]
  effect on cell cycle distribution in CDK7-C312S cells: cell cycle distribution was not affected
phospho-CDK1(T161); HAP1, 2μM
  time to inhibition of T-loop phosphorylation: ≤ 12 h
phospho-CDK1(T161)
  effect on CDK1 T-loop phosphorylation: inhibited CDK1 T-loop phosphorylation
phospho-CDK1(T161); HAP1 and Jurkat cells
  concentration for reduced CDK1/2 activation: exceeding 1 μM
CDK13
  inhibition of CDK13: no inhibition
CDK7 [10]
  IC50: 53.5 nM
CDK9/CycT1
  IC50: 3.02 µM
HAP1 cells [4]
  cell death by LIVE/DEAD dye: substantially reduced in CDK7-C312S cells
CDK7-C312S cells
  number of differentially expressed genes: 583 genes
CDK12
  inhibition of CDK12: no inhibition
CDK7/Mat1/CycH
  selectivity for CDK7 than CDK9 and CDK2: 100 fold
CDK7/Mat1/CycH; read-out: IC50 CDK7/Mat1/CycH, fixed time point, Km ATP
  IC50: 9.7 nM
Cyclin K- CDK12/13
  effect on pulldown of cyclin K- CDK12/13: no effect

## CCC(=O)Nc1ccc(C(=O)Nc2n[nH]c3c2CN(C(=O)N[C@H](CN(C)C)c2ccccc2)C3(C)C)cc1 [YKL-5-167, (S)-N-(2-(dimethylamino)-1-phenylethyl)-6,6-dimethyl-3-(4-propionamidobenzamido)-4,6-dihydropyrrolo[3,4-c]pyrazole-5(1H)-carboxamide]
CDK7 [5]
  CDK7 engagement in KiNativ: only weakly engaged
CDK7-cyclin H [3]; HAP1 cells
  time required for equivalent engagement of CDK7 (>50%): 6 h
CDK7-cyclin H [3]; relative to YKL-5-124
  fold less effective as a competitor for CDK7-cyclin H: 100 fold
CDK7-cyclin H [3]; washout after 3-hour treatment
  activity as competitor following washout: inactive following washout
CDK7 [11]
  inhibition of phosphorylation of RNA polymerase II substrate: little or no inhibition
HAP1 cells [8]
  effect on cell cycle distribution: no effect on cell cycle distribution
phospho-CDK1(T161)
  effect on CDK1 T-loop phosphorylation: no detectable effect
CDK7-cyclin H [12]
  fold higher concentrations required to function as a competitor: 10 fold
CDK2(T160)
  effect on CDK2 T-loop phosphorylation: no detectable effect
